As a reminder, the Ki is a measure of affinity in units of concentration, obtained from inhibition or displacement. A high value points to lower affinity. Broadly, the IC50 is the concentration at which inhibition is half-maximal. A lower IC50 goes with greater potency in that assay. What is called Kd is the free concentration of one partner at which half of the binding sites on the other are occupied at equilibrium, for simple one-to-one binding. Low readings indicate higher affinity, high ones lower affinity.

Like-named read-outs stand apart in the source and are kept apart here. Bounds are passed on as bounds.

The text below walks through data of PMC8716398 (Biochemical and Biophysical Research Communications, 2021).

Assay [1] has as its target T1, 3CLpro (Severe acute respiratory syndrome coronavirus 2, UniProt P0DTD1). The format is biochemical, SARS-CoV-2.
Assay [2] deals with T2, 3CLpro of SARS-CoV-2 (Severe acute respiratory syndrome coronavirus 2, UniProt P0DTD1). In words: Analysis of inhibition type. It is filed as biochemical.
Assay [3] has as its target Proteinase K (Parengyodontium album, UniProt P06873). In words: Enzyme activity assay, hydrolytic activity of Proteinase K. The format is biochemical.
Assay [4] has as its target T3, Papain (Carica papaya, UniProt P00784).
T3 sequence (P00784 134-345): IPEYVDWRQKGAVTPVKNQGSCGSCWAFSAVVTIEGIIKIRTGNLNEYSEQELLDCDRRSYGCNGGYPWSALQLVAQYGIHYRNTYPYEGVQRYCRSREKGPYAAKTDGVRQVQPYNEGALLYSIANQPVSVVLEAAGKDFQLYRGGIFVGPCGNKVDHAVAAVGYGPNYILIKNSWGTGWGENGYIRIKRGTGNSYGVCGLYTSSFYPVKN
Description: Enzyme activity assay, hydrolytic activity of Papain. It is filed as biochemical.

The target of assay [5] is T1, 3CLpro. In words: Isothermal titration calorimetry. Also noted: species or system SARS-CoV-2. The conditions noted are these: KD of the secondary binding, ITC, two sets of independent sites model, 25 °C. The method, boiled down: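 ITC was run at 25 °C in 10 mM HEPES pH 7.4 containing 2% DMSO. Test compound (2 mM, syringe) was injected stepwise into 40 μM 3CLpro in the cell, with 120 s between injections. A matching titration into buffer alone was subtracted. Integrated peak areas were fitted with a two-sets-of-independent-sites model.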
In general terms: ITC needs no label: the signal is the heat of the interaction.

Assay [6] has as its target T1, 3CLpro. Description: Surface plasmon resonance. The following applies: SPR, heterogeneous ligand model. It is filed as binding, SARS-CoV-2.
In assay [7] the target is T2, 3CLpro of SARS-CoV-2. In words: Enzyme activity assay, hydrolytic activity of 3CLpro. It is filed as biochemical.
The target of assay [8] is T1, 3CLpro. Description: biochemical. It is filed as binding, SARS-CoV-2.
Where [9] appears, read: HTS of ∼6000 compounds at 16.7 μM.

Proteinase K, sequence (P06873 106-384): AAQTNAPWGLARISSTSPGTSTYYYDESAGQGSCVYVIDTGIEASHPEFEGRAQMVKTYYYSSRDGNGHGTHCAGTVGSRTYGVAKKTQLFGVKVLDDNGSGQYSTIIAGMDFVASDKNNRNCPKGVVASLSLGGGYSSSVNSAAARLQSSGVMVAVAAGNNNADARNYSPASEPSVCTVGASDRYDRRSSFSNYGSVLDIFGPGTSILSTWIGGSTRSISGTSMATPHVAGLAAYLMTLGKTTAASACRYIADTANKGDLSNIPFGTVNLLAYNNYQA

`O=c1sn(-c2cccc3ccccc23)c(=O)n1Cc1ccccc1` [Tideglusib]: the “HTS outcome (potential 3CLpro inhibitor)” value in assay [1] (setting [9]) is given as “screened out”.
Same read-out and setting: under `Cn1sc(=O)n(Cc2ccccc2)c1=O` [TDZD-8] stands “screened out”.
Consider `CCC(C)SSc1ncc[nH]1` (centres unmarked) [PX-12], for which, in assay [1], the “HTS outcome (potential 3CLpro inhibitor)” value is “screened out”.
As to `CCN(CC)C(=S)SSC(=S)N(CC)CC` [Disulfiram], the “HTS outcome (potential 3CLpro inhibitor)” value in assay [1] (setting [9]) is listed as “screened out”.
Regarding `O=c1c2ccccc2[se]n1-c1ccccc1` [Ebselen], the “HTS outcome (potential 3CLpro inhibitor)” value in assay [1] is “screened out”.
With `CC(C)=CC[C@@H](O)C1=CC(=O)c2c(O)ccc(O)c2C1=O` [Shikonin], in assay [1] (setting [9]), the “HTS outcome (potential 3CLpro inhibitor)” value is on record as “screened out”.
In assay [2], `O=C(O)c1ccccc1-c1c2cc(Br)c(=O)cc-2oc2[c]([Hg+])c(O)c(Br)cc12` [Merbromin] yielded a Ki of 3.93 ± 1.41 µM. The “mixed constant (Alpha)” value in assay [2] (mixed model inhibition, global fit Eqn. (4)) was determined as 3.77 ± 3.96. Besides, the IC50 is over 70 µM in assay [3], 8.03 µM in assay [4] and 2700 ± 170 nM in assay [7]. In addition, the Kd in assay [5] came out at 67.8 µM; in assay [8], 11.8 ± 0.98 µM. Also, the ka1 in assay [6] (first set) amounted to 694.6 ± 2.61 L/mol/s. Further, the kd1 in assay [6] (first set) is listed as 1.25 ± 0.01 × 10^−3 s^−1. This compound also had a ka2 in assay [6] (second set) of 646.7 ± 3.98 L/mol/s. In assay [6] (second set), the kd2 is recorded as 16.25 ± 0.08 × 10^−3 s^−1.
